Consider 34 molecules from ChEMBL document CHEMBL4480371, “Benzoflavone derivatives as potent antihyperuricemic agents” (Medchemcomm, 2019).

The source made the active and inactive calls. The rule behind the calls is not given here.

One may read the IC50 as the concentration that gives 50% inhibition.

Data set [1] has as its system Mus musculus. As to the kind of experiment: Anti-hyperuricemic effect in Swiss albino mouse model of potassium oxonate-induced hyperuricemia model assessed as reduction in serum uric acid level at 0.55 mg/kg, po treated 1 hr post potassium oxonate addition and measured after 30 mins by ERBA method. It counts as functional, organism-based. Conditions: 0.5 mg/kg, in the assay text read “0.5 mg/kg” for “0.55 mg/kg”. The essentials: (§1)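 Male Swiss albino mice, […], 25–30 g, n = 6 per group, fasted 6 h from feed. Xanthine 500 mg/kg was given orally, then potassium oxonate 300 mg/kg ip 30 min later, both in 0.5% CMC. Compounds were dosed orally 1 h after oxonate. Retro-orbital blood was drawn 2 h after PO+Xn, and serum uric acid was read by kit at 505 nm (5 min, 37 °C). Mean ± S.E.M., ANOVA/Tukey.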

Data set [2] relates to Mus musculus. Briefly: Anti-hyperuricemic effect in Swiss albino mouse model of potassium oxonate-induced hyperuricemia model assessed as serum uric acid level at 5 mg/kg, po treated 1 hr post potassium oxonate addition and measured after 30 mins by ERBA method (reference value: 5.9 +/- 0.42 mg/dl). It counts as functional. The essentials: as §1
For data set [3], the system named is Mus musculus. As to the kind of experiment: Anti-hyperuricemic effect in Swiss albino mouse model of potassium oxonate-induced hyperuricemia model assessed as serum uric acid level at 1 to 10 mg/kg, po treated 1 hr post potassium oxonate addition and measured after 30 mins by ERBA method (reference value: 5.9 +/- 0.42 mg/dl). It counts as functional. The method, boiled down: as §1

Data set [4] can be described thus: Antioxidant activity assessed as DPPH radical scavenging activity shaken for 1 min and incubated under dark condition for 30 mins by spectrophotometric analysis. It counts as functional. The essentials:
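DPPH at 0.004% w/v and compounds were made in methanol, mixed 1.5 mL to 1 mL, shaken 1 min at 37 °C, then kept 30 min in the dark. Absorbance was read at 517 nm and % scavenging calculated against a DPPH-plus-methanol control. […] Triplicate, mean.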
For orientation: The DPPH test is a chemical assay of radical scavenging.

Data set [5] deals with T1, Xanthine dehydrogenase/oxidase (Bos taurus, UniProt P80457). Briefly: Inhibition of bovine milk xanthine oxidase using xanthine as substrate preincubated for 5 mins followed by substrate addition by UV-visible spectrophotometry.
Data set [6] relates to Mus musculus. Briefly: Anti-hyperuricemic effect in Swiss albino mouse model of potassium oxonate-induced hyperuricemia model assessed as reduction in serum uric acid level treated orally 1 hr post potassium oxonate addition and measured after 30 mins by ERBA method. It counts as functional, organism-based. The method, boiled down:
as §1

A short description of data set [7]: Acute toxicity in potassium oxonate-induced Swiss albino mouse hyperuricemic model assessed as induction of abnormal behavior at 2000 mg/kg, po measured after 24 hrs. Conditions: in vivo.
In data set [8] the target is T1, Xanthine dehydrogenase/oxidase. As to the kind of experiment: Competitive mixed type inhibition of bovine milk xanthine oxidase using xanthine as substrate preincubated for 5 mins followed by substrate addition by UV-visible spectrophotomety based Lineweaver-Burk plot analysis. Conditions: cattle. The method, boiled down:
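Bovine milk xanthine oxidase was assayed in 50 mM potassium phosphate (pH 7.6) at 25 °C, with uric acid formation followed at 293 nm. Enzyme was preincubated 5 min with inhibitor in 1% v/v DMSO, and the reaction was started with xanthine. Inhibition mode came from Lineweaver–Burk plots.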

Data set [9] relates to Mus musculus. As to the kind of experiment: Anti-hyperuricemic effect in Swiss albino mouse model of potassium oxonate-induced hyperuricemia model assessed as serum uric acid level at 10 mg/kg, po treated 1 hr post potassium oxonate addition and measured after 30 mins by ERBA method (reference value: 5.9 +/- 0.42 mg/dl). It counts as functional.

T1 sequence (P80457 whole entry): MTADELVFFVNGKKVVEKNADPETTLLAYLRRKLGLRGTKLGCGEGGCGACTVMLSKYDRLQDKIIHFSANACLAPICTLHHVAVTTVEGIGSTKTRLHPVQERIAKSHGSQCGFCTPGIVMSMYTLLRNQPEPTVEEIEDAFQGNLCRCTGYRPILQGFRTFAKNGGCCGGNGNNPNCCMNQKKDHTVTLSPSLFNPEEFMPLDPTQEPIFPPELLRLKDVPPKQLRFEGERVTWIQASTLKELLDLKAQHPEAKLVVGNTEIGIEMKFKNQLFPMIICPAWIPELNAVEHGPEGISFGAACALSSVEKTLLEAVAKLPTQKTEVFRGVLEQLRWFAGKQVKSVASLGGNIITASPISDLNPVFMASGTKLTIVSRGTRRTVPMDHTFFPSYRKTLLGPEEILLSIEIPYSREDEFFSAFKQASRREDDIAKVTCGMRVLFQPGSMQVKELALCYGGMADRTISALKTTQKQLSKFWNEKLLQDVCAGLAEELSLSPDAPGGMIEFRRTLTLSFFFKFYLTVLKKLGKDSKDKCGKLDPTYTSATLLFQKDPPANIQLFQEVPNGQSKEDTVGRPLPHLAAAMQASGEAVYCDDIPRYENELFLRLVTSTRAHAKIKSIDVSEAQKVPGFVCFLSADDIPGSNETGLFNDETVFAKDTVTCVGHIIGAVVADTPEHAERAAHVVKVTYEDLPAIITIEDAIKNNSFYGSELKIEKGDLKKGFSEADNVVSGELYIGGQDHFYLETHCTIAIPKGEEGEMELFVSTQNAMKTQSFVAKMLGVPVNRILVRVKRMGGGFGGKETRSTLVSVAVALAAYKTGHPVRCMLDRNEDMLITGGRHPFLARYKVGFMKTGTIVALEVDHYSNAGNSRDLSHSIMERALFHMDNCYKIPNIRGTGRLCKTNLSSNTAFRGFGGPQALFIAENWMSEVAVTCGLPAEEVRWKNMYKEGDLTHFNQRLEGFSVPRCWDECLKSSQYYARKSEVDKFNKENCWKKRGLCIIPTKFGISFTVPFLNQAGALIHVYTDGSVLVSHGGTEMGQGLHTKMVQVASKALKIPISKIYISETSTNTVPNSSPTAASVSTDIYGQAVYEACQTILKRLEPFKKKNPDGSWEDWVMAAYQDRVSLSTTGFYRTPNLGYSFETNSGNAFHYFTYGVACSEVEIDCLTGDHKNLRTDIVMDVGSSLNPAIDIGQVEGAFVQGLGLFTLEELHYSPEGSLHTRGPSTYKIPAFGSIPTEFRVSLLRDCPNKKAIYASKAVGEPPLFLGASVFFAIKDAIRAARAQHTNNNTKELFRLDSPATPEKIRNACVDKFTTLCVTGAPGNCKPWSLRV

Turning to `O=c1cc(-c2cc(F)cc(F)c2)oc2ccc3ccccc3c12`, the inhibition result in [1] was “inactive”. In data set [2], the outcome was Active. Further, the Activity in data set [3] was 1.8 to 2.8 mg/dL; in [6], “Dose-dependent effect”; in [7], “Non-Toxic”. In addition, the results for the IC50 in data set [4] and in data set [5] were above 20 µM and 7.67 µM, respectively.
For the molecule `O=c1cc(-c2cccc([N+](=O)[O-])c2)oc2ccc3ccccc3c12`, the IC50 in data set [4] and in [5] was above 20 µM each time.
Consider `O=c1cc(-c2cc([N+](=O)[O-])cc([N+](=O)[O-])c2)oc2ccc3ccccc3c12`, for which the IC50 in data set [4] and in data set [5] was above 20 µM each time.
In the case of `O=c1cc(-c2cc([N+](=O)[O-])cc([N+](=O)[O-])c2)oc2c1ccc1ccccc12`, the IC50 in data set [4] was 5.55 µM; in data set [5], above 20 µM.
For `COc1ccc(-c2cc(=O)c3c(ccc4ccccc43)o2)cc1`, in that order: above 20 µM and above 20 µM.
Consider `Cc1ccc(-c2cc(=O)c3ccc4ccccc4c3o2)cc1`, for which the IC50 is 6.5 µM in data set [4] and above 20 µM in data set [5].
For `O=c1cc(-c2cccc(Cl)c2Cl)oc2c1ccc1ccccc12`, in that order: 10.9 µM and above 20 µM.
As for `O=c1cc(-c2ccc(F)cc2)oc2ccc3ccccc3c12`, the IC50 is above 20 µM in data set [4] and 12.4 µM in data set [5].
For `O=c1cc(-c2ccccc2F)oc2ccc3ccccc3c12`, the IC50 in data set [4] is above 20 µM; in data set [5] it was 14.7 µM.
For `O=c1cc(-c2ccc([N+](=O)[O-])cc2)oc2ccc3ccccc3c12`, in data set [8], the “inhibition (INH)” value is “Active”. In addition, the IC50 in [4] is above 20 µM; in data set [5], 5.21 µM. Besides, in [6], the Activity entry is “Dose-dependent effect”. The outcome in data set [9] was Active.
On to `O=c1cc(-c2ccc(Br)cc2)oc2ccc3ccccc3c12`, for which the inhibition entry in data set [1] is “inactive”. Besides, in data set [2], the result was Active. Also, the results for the Activity in [3] and in data set [6] were 1.8 to 2.8 mg/dL and “Dose-dependent effect”, respectively. Besides, the results for the IC50 in data set [4] and in data set [5] were above 20 µM and 8.9 µM, respectively.
In the case of `O=c1cc(-c2cccc(Cl)c2)oc2c1ccc1ccccc12`, the IC50 in [4] was 7.75 µM; in [5], above 20 µM.
Take `O=c1cc(-c2ccccc2I)oc2c1ccc1ccccc12`: the results for the IC50 in [4] and in [5] were 7.33 µM and 19.4 µM, respectively.
As to `O=c1cc(-c2ccc(F)cc2)oc2c1ccc1ccccc12`, the results for the half-maximal inhibitory concentration (IC50) in data set [4] and in [5] were 0.83 µM and 0.62 µM, respectively. In addition, in data set [6], the Activity entry was “Dose-dependent effect”. The outcome in data set [9] was inactive.
`O=c1cc(-c2ccc(Br)cc2)oc2c1ccc1ccccc12`: the inhibition entry in [1] was “inactive”. For the same molecule, the figures for the Activity in [3] and in data set [6] were 1.8 to 2.8 mg/dL and “Dose-dependent effect”, respectively. For the same molecule, the IC50 in data set [4] came out at 0.35 µM; in data set [5] it was 8.93 µM.
For the molecule `O=c1cc(-c2ccccc2Br)oc2ccc3ccccc3c12`, the IC50 in data set [4] is above 20 µM; in data set [5] it was 17.1 µM.
Regarding `O=c1cc(-c2cccc(Br)c2)oc2ccc3ccccc3c12`, the IC50 in data set [4] and in data set [5] was above 20 µM in each case.
Take `O=c1cc(-c2ccc([N+](=O)[O-])cc2)oc2c1ccc1ccccc12`: the results for the half-maximal inhibitory concentration (IC50) in data set [4] and in data set [5] were 0.62 µM and 1.95 µM, respectively. For the same molecule, the Activity result in data set [6] was “Dose-dependent effect”. In addition, the outcome in [9] was inactive.
For `O=c1cc(-c2cccc(F)c2)oc2c1ccc1ccccc12`, the IC50 in [4] is 10.1 µM; in data set [5], above 20 µM.
As to `O=c1cc(-c2ccccc2F)oc2c1ccc1ccccc12`, the inhibition result in [1] was “inactive”. Further, the Activity in data set [3] is 1.8 to 2.8 mg/dL; in [6], “Dose-dependent effect”; in [7], “Non-Toxic”. The IC50 in data set [4] was 4.73 µM; in data set [5], 4.94 µM.
As to `COc1ccc(-c2cc(=O)c3ccc4ccccc4c3o2)cc1`, the IC50 came to 4.27 µM in [4] and 18.9 µM in data set [5].
Regarding `Cc1ccc(-c2cc(=O)c3c(ccc4ccccc43)o2)cc1`, the IC50 in data set [4] and in data set [5] was above 20 µM throughout.
For the molecule `O=c1cc(-c2cccc([N+](=O)[O-])c2)oc2c1ccc1ccccc12`, the results for the IC50 in [4] and in [5] were 8.24 µM and above 20 µM, respectively.
As for `Cc1nc(-c2ccc(OCC(C)C)c(C#N)c2)sc1C(=O)O` [FEBUXOSTAT], in data set [2], the Activity stood at 1.5 mg/dL.
As for `O=c1cc(-c2ccccc2)oc2ccc3ccccc3c12` [BETA-NAPHTHOFLAVONE], the IC50 in data set [4] and in data set [5] was above 20 µM throughout.
Regarding `O=c1cc(-c2cccc(Br)c2)oc2c1ccc1ccccc12`, the figures for the IC50 in [4] and in data set [5] were 5.98 µM and above 20 µM, respectively.
On to `O=c1cc(-c2ccccc2)oc2c1ccc1ccccc12` [ALPHA-NAPHTHOFLAVONE], for which the values for the IC50 in data set [4] and in [5] were 15.6 µM and above 20 µM, respectively.
As to `O=c1cc(-c2cccc(Cl)c2Cl)oc2ccc3ccccc3c12`, the IC50 in [4] was above 20 µM; in [5] it was 18.6 µM.
For `O=c1cc(-c2ccccc2Br)oc2c1ccc1ccccc12`, in that order: 9.9 µM and 16.8 µM.
Take `O=c1cc(-c2cc(F)cc(F)c2)oc2c1ccc1ccccc12`: in data set [1], the inhibition entry was “inactive”. Moreover, the values for the Activity in data set [3] and in data set [6] were 1.8 to 2.8 mg/dL and “Dose-dependent effect”, respectively. In addition, the IC50 in [4] was determined as 3.14 µM; in data set [5] it was 6.95 µM.
Turning to `Oc1ncnc2[nH]ncc12` [ALLOPURINOL], the Activity in [9] came to 1.8 mg/dL.
On to `O=c1cc(-c2cccc(F)c2)oc2ccc3ccccc3c12`, for which the IC50 in [4] and in data set [5] was above 20 µM each time.
On to `O=c1cc(-c2cccc(Cl)c2)oc2ccc3ccccc3c12`, for which the IC50 in data set [4] and in data set [5] was above 20 µM each time.
As for `O=c1cc(-c2ccccc2I)oc2ccc3ccccc3c12`, the IC50 in [4] and in [5] was above 20 µM throughout.
